Test system: HEK-293T
Test: Multiplex assay against HEK293T;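 on Population Tubulin-Different-Phenotype (%): share of the cells with healthy nuclei that show this phenotype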
Type: toxicity, cell-based
Details: human
How it was run: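 Compound was added to live cells that had been stained at seeding with Hoechst33342, BioTracker Green Microtubule Cytoskeleton Dye, MitoTracker Red and Annexin V Alexa Fluor 680, and imaging followed on a CQ1 microscope at 37°C and 5% CO2. CellPathfinder machine-learning gating divided cells into Hoechst high-intensity objects or normal cells, normal cells into healthy, pyknosed or fragmented nuclei, and pyknosed cells into mitotic or apoptotic. Tubulin, mitochondrial-mass and membrane-permeability phenotypes are per cents of healthy-nucleus cells.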

[1] = 12 h, 1 µM, compound concentration 1 uM, replicate 1
[2] = 12 h, 1 µM, compound concentration 1 uM, replicate 2
[3] = 12 h, 10 µM, compound concentration 10 uM, replicate 1
[4] = 12 h, 10 µM, compound concentration 10 uM, replicate 2
[5] = 24 h, 1 µM, compound concentration 1 uM, replicate 1
[6] = 24 h, 1 µM, compound concentration 1 uM, replicate 2
[7] = 24 h, 10 µM, compound concentration 10 uM, replicate 1
[8] = 24 h, 10 µM, compound concentration 10 uM, replicate 2
[9] = 48 h, 1 µM, compound concentration 1 uM, replicate 1
[10] = 48 h, 1 µM, compound concentration 1 uM, replicate 2
[11] = 48 h, 10 µM, compound concentration 10 uM, replicate 1
[12] = 48 h, 10 µM, compound concentration 10 uM, replicate 2

## COc1cccc([C@@H](C)NCCCc2ccccc2Cl)c1.Cl [TECALCET HYDROCHLORIDE]
[1]
  Population Apoptotic (%): 45%
  Population Fragmented Nuclei (%): 9%
  Population Healthy Nuclei (%): 46%
  Population Hoechst High Intensity Objects (%): 11%
  Population Membrane Permeable-Phenotype (%): 2%
  Population Mitochondria Different-Phenotype (%): 83%
  Population Mitotic Cells (%): 54%
  Population Normal (%): 88%
  Population Pyknosed Nuclei (%): 44%
  Population Tubulin-Different-Phenotype (%): 57%
  Total Cell Count: 333
[2]
  Population Apoptotic (%): 16%
  Population Fragmented Nuclei (%): 3%
  Population Healthy Nuclei (%): 29%
  Population Hoechst High Intensity Objects (%): 3%
  Population Membrane Permeable-Phenotype (%): 11%
  Population Mitochondria Different-Phenotype (%): 45%
  Population Mitotic Cells (%): 83%
  Population Normal (%): 96%
  Population Pyknosed Nuclei (%): 67%
  Population Tubulin-Different-Phenotype (%): 41%
  Total Cell Count: 188
[3]
  Population Apoptotic (%): 80%
  Population Fragmented Nuclei (%): 9%
  Population Healthy Nuclei (%): 29%
  Population Hoechst High Intensity Objects (%): 12%
  Population Membrane Permeable-Phenotype (%): 2%
  Population Mitochondria Different-Phenotype (%): 100%
  Population Mitotic Cells (%): 19%
  Population Normal (%): 87%
  Population Pyknosed Nuclei (%): 60%
  Population Tubulin-Different-Phenotype (%): 93%
  Total Cell Count: 290
[4]
  Population Apoptotic (%): 59%
  Population Fragmented Nuclei (%): 3%
  Population Healthy Nuclei (%): 22%
  Population Hoechst High Intensity Objects (%): 4%
  Population Membrane Permeable-Phenotype (%): 4%
  Population Mitochondria Different-Phenotype (%): 95%
  Population Mitotic Cells (%): 40%
  Population Normal (%): 95%
  Population Pyknosed Nuclei (%): 74%
  Population Tubulin-Different-Phenotype (%): 95%
  Total Cell Count: 222
[5]
  Population Apoptotic (%): 36%
  Population Fragmented Nuclei (%): 8%
  Population Healthy Nuclei (%): 64%
  Population Hoechst High Intensity Objects (%): 9%
  Population Membrane Permeable-Phenotype (%): 2%
  Population Mitochondria Different-Phenotype (%): 73%
  Population Mitotic Cells (%): 63%
  Population Normal (%): 90%
  Population Pyknosed Nuclei (%): 26%
  Population Tubulin-Different-Phenotype (%): 52%
  Total Cell Count: 417
[6]
  Population Apoptotic (%): 27%
  Population Fragmented Nuclei (%): 3%
  Population Healthy Nuclei (%): 50%
  Population Hoechst High Intensity Objects (%): 2%
  Population Membrane Permeable-Phenotype (%): 10%
  Population Mitochondria Different-Phenotype (%): 25%
  Population Mitotic Cells (%): 72%
  Population Normal (%): 97%
  Population Pyknosed Nuclei (%): 46%
  Population Tubulin-Different-Phenotype (%): 44%
  Total Cell Count: 217
[7]
  Population Apoptotic (%): 74%
  Population Fragmented Nuclei (%): 11%
  Population Healthy Nuclei (%): 36%
  Population Hoechst High Intensity Objects (%): 9%
  Population Membrane Permeable-Phenotype (%): 0%
  Population Mitotic Cells (%): 25%
  Population Normal (%): 90%
  Population Pyknosed Nuclei (%): 51%
  Total Cell Count: 307
[8]
  Population Apoptotic (%): 63%
  Population Fragmented Nuclei (%): 4%
  Population Healthy Nuclei (%): 41%
  Population Hoechst High Intensity Objects (%): 5%
  Population Membrane Permeable-Phenotype (%): 1%
  Population Mitochondria Different-Phenotype (%): 100%
  Population Mitotic Cells (%): 36%
  Population Normal (%): 94%
  Population Pyknosed Nuclei (%): 53%
  Population Tubulin-Different-Phenotype (%): 97%
  Total Cell Count: 233
[9]
  Population Apoptotic (%): 20%
  Population Fragmented Nuclei (%): 6%
  Population Healthy Nuclei (%): 81%
  Population Hoechst High Intensity Objects (%): 5%
  Population Membrane Permeable-Phenotype (%): 2%
  Population Mitochondria Different-Phenotype (%): 22%
  Population Mitotic Cells (%): 79%
  Population Normal (%): 94%
  Population Pyknosed Nuclei (%): 11%
  Population Tubulin-Different-Phenotype (%): 23%
  Total Cell Count: 698
[10]
  Population Apoptotic (%): 23%
  Population Fragmented Nuclei (%): 7%
  Population Healthy Nuclei (%): 76%
  Population Hoechst High Intensity Objects (%): 3%
  Population Membrane Permeable-Phenotype (%): 8%
  Population Mitochondria Different-Phenotype (%): 15%
  Population Mitotic Cells (%): 76%
  Population Normal (%): 96%
  Population Pyknosed Nuclei (%): 16%
  Population Tubulin-Different-Phenotype (%): 49%
  Total Cell Count: 383
[11]
  Population Apoptotic (%): 73%
  Population Fragmented Nuclei (%): 15%
  Population Healthy Nuclei (%): 55%
  Population Hoechst High Intensity Objects (%): 10%
  Population Membrane Permeable-Phenotype (%): 1%
  Population Mitochondria Different-Phenotype (%): 94%
  Population Mitotic Cells (%): 26%
  Population Normal (%): 89%
  Population Pyknosed Nuclei (%): 29%
  Population Tubulin-Different-Phenotype (%): 89%
  Total Cell Count: 355
[12]
  Population Apoptotic (%): 58%
  Population Fragmented Nuclei (%): 4%
  Population Healthy Nuclei (%): 62%
  Population Hoechst High Intensity Objects (%): 2%
  Population Membrane Permeable-Phenotype (%): 0%
  Population Mitochondria Different-Phenotype (%): 93%
  Population Mitotic Cells (%): 41%
  Population Normal (%): 97%
  Population Pyknosed Nuclei (%): 33%
  Population Tubulin-Different-Phenotype (%): 96%
  Total Cell Count: 265

— ChEMBL document CHEMBL4689842, “EUbOPEN Chemogenomics Library wave 1” (2021)
